According to the array DNA melting data of Ke et al. (doi:10.1101/2024.01.08.574731):

How the values were obtained:
[1] = folding enthalpy; higher = less favourable; fluorescence melt of hairpins on a sequencing array, two-state fit; conditions: sodium 0.088 M
How it was run: (§1)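 Two-state fits, bootstrapped, provided melting temperature and folding enthalpy from Cy3 fluorescence normalised to pre-quench Cy3 and to control constructs. Library hairpins with annealed Cy3 and quencher oligos were imaged on a sequenced MiSeq flow cell in 50 mM Na-HEPES pH 8.0, 25 mM NaCl, at 2.5 °C intervals up to 60 °C. Four replicates were combined with inverse-variance weighting. A 9.35 °C upward shift was applied to fitted temperatures to match UV melts.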

[2] = melting temperature; fluorescence melt of hairpins on a sequencing array, two-state fit, raised by 9.35 °C to match UV melts; conditions: sodium 0.088 M
How it was run: as §1

Sequence | folding enthalpy [1] [kcal/mol] | Tm [2] [°C]
GGAGTAGGAAACTACTTC (.(((((....))))).) | -29.2 | 44.4
GGAGTATCGAAAGATTCC (((..(((....)))))) | -13.1 | 26.6
GGAGTCGAAAGACTGTCC ((((((....)))..))) | -12.1 | 35.2
GGAGTGGGAAACCATTCC (((.(((....))).))) | -31 | 46
GGAGTTCGAAAGAAATCC (((.(((....))).))) | -33.8 | 49.2
GGAGTTGAAAAACTCC ((((((....)))))) | -36.2 | 55.7
GGAGTTGGAAACAACTTC (.(((((....))))).) | -31.1 | 47.5
GGATAATCGAAAGATTCC (((..(((....)))))) | -14 | 27.6
GGATACCGAAAGGTTTCC (((.(((....))).))) | -37.6 | 50.2
GGATACGAAAGTAGTTCC ((((((....)))..))) | -9.9 | 25
GGATACGAAAGTATCC ((((((....)))))) | -39.1 | 66
GGATACGAAAGTATGTCC ((((((....)))..))) | -12.5 | 30.1
GGATACGGAAACGCATCC ((((.((....)).)))) | -29.1 | 45.5
GGATACGGAAACGTACCC ((.((((....)))).)) | -21.1 | 43.3
GGATAGAAATATCC (((((....))))) | -17.5 | 36
GGATAGACGAAAGTCTCC (((..(((....)))))) | -14.6 | 33.6
GGATAGGGAAACCTACCC ((.((((....)))).)) | -21.9 | 35.2
GGATAGGGAAACCTATTC (.(((((....))))).) | -29.4 | 34.9
GGATAGTCGAAAGACTCC (((..(((....)))))) | -13.6 | 33.1
GGATATCCGAAAGGATCC (((..(((....)))))) | -11.4 | 32.3
GGATATCGAAAGATCTCC (((.(((....))).))) | -30.9 | 39.1
GGATATCGAAAGATGTCC (((.(((....))).))) | -38.9 | 52
GGATATGGAAACACATCC ((((.((....)).)))) | -26.3 | 31.5

Sequence | folding enthalpy [1] [kcal/mol] | Tm [2] [°C]
GGATCACCGAAAGGTTCC (((..(((....)))))) | -13.1 | 30.3
GGATCACGAAAGTGTCC (((.(((....)))))) | -25.4 | 49.8
GGATCACGAAAGTGTTCC (((.(((....))).))) | -34.3 | 50.8
GGATCAGGAAACTAATCC ((((.((....)).)))) | -12.9 | 26.2
GGATCAGGAAACTGACCC ((.((((....)))).)) | -27.7 | 41.4
GGATCAGGAAACTGATCC (((((((....))))))) | -44.2 | 64.5
GGATCCCGAAAGGGTCC (((.(((....)))))) | -27.8 | 60.1
GGATCCGAAAGGACGTCC ((((((....)))..))) | -13.8 | 31.9
GGATCCGAAAGGACTTCC ((((((....)))..))) | -19.5 | 37.5
GGATCCGAAAGGAGCTCC ((((((....)))..))) | -13.4 | 44.2
GGATCCGAAAGGAGTCC ((((((....))).))) | -18.5 | 47.9
GGATCCGGAAACAGATCC (((((.(....).))))) | -33.1 | 41.6
GGATCGCCGAAAGGCTCC (((..(((....)))))) | -11 | 30.4
GGATCGGGAAACTGGTCC (((.(.(....).).))) | -30.4 | 39.2
GGATCTCCGAAAGGATCC (((..(((....)))))) | -23.8 | 42.1
GGATCTCGAAAGAGCTCC (((.(((....))).))) | -31.7 | 44.5
GGATCTCGAAAGAGTCC (((.(((....)))))) | -25.1 | 49.3
GGATCTGCGAAAGCATCC (((..(((....)))))) | -14.9 | 35.2
GGATCTGGAAACAGACCC ((.((((....)))).)) | -32.2 | 42
GGATGACGAAAGTCCTCC (((.(((....))).))) | -31.5 | 47.1
GGATGACGAAAGTCTTCC (((.(((....))).))) | -42.5 | 52.9
GGATGAGGAAACCCATCC (((((.(....).))))) | -30.3 | 44.6
GGATGAGGAAACTCACCC ((.((((....)))).)) | -22.3 | 39.6

Sequence | folding enthalpy [1] [kcal/mol] | Tm [2] [°C]
GGATGAGGAAACTCATTC (.(((((....))))).) | -23.7 | 41.6
GGATGCGAAAGCATATCC ((((((....)))..))) | -14.9 | 43.8
GGATGCGGAAACGCACCC ((.((((....)))).)) | -27.4 | 52.2
GGATGCGGAAACGTGTCC (((..((....))..))) | -34.9 | 48.4
GGATGGCCGAAAGGCTCC (((..(((....)))))) | -11.6 | 37.3
GGATGGGAAACCATCC ((((((....)))))) | -37.3 | 59.2
GGATGGGGAAACCTATCC ((((.((....)).)))) | -29.4 | 47.2
GGATGTGGAAACACATTC (.(((((....))))).) | -25.7 | 47.6
GGATTACGAAAGTACTCC (((.(((....))).))) | -27.9 | 41.1
GGATTAGGAAACTGATCC ((((.((....)).)))) | -33.7 | 41.8
GGATTCCCGAAAGGGTCC (((..(((....)))))) | -14.6 | 39.3
GGATTCGAAAGAACATCC ((((((....)))..))) | -14.1 | 29.4
GGATTCGAAAGAACCTCC ((((((....)))..))) | -16.7 | 37.8
GGATTCGAAAGAAGATCC ((((((....)))..))) | -12.2 | 28.1
GGATTCGAAAGAATCTCC ((((((....)))..))) | -14.2 | 43.8
GGATTCGCGAAAGCGTCC (((..(((....)))))) | -10.7 | 29.5
GGATTCGGAAACGAGTTC (.(.(((....))).).) | -18.1 | 28.7
GGATTGAAAAATCC (((((....))))) | -21.7 | 44.5
GGATTGGAAACAATCC ((((((....)))))) | -36.7 | 55.5
GGATTTACGAAAGTATCC (((..(((....)))))) | -21 | 31
GGATTTCGAAAGAATCC (((.(((....)))))) | -28.8 | 41.3
GGATTTGGAAACAAATCC (((((((....))))))) | -44.3 | 58.2
GGATTTGGAAACAAATTC (.(((((....))))).) | -28.1 | 40.1

Sequence | folding enthalpy [1] [kcal/mol] | Tm [2] [°C]
GGATTTTCGAAAGAATCC (((..(((....)))))) | -17.7 | 31.4
GGCAAACGAAAGTTAGCC (((.(((....))).))) | -25.1 | 54.9
GGCAAACGAAAGTTGCC (((.(((....)))))) | -33.3 | 59.6
GGCAAAGAAATTTGCC ((((((....)))))) | -36.8 | 56
GGCAACACGAAAGTGGCC (((..(((....)))))) | -37.4 | 52.6
GGCAACCGAAAGGTGGCC (((.(((....))).))) | -35 | 67.7
GGCAACGAAAGTTAAGCC ((((((....)))..))) | -24 | 45.7
GGCAACGAAAGTTACGCC ((((((....)))..))) | -24.2 | 44.4
GGCAACGAAAGTTATGCC ((((((....)))..))) | -24.2 | 46.3
GGCAACGGAAACACTGCC ((((..(....)..)))) | -15 | 29.7
GGCAACGGAAACATCGCC (((.(.(....).).))) | -16.7 | 24.5
GGCAACGGAAACGTCGCC (((.(((....))).))) | -46.8 | 52.8
GGCAAGCGAAAGCTGCC (((.(((....)))))) | -33.4 | 68.9
GGCAAGGCGAAAGCCGCC (((..(((....)))))) | -13.6 | 59.6
GGCAATCGAAAGATAGCC (((.(((....))).))) | -31.8 | 52.7
GGCAATCGAAAGATCGCC (((.(((....))).))) | -34.7 | 51
GGCAATGGAAACACTGCC ((((.((....)).)))) | -33.2 | 44
GGCACAGGAAACTGTACC ((.((((....)))).)) | -29.6 | 44.3
GGCACCCGAAAGGGAGCC (((.(((....))).))) | -32.6 | 68.6
GGCACCGAAAGGTAGCC ((((((....))).))) | -36.9 | 61.4
GGCACCGAAAGGTCCGCC ((((((....)))..))) | -20.4 | 55.2
GGCACCGAAAGGTTAGCC ((((((....)))..))) | -28.9 | 50.8
